# Data from PubChem BioAssay.
# Activity calls are given as the source filed them.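 Rule for the calls, unless noted: active = viability loss from added drug above about 55%, and viability with drug at most 40%, in both replicates (limit read from the data, passing the limit was not always enough); inconclusive = both conditions met in only one replicate; inactive = neither replicate meets both conditions.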
# What was measured:
# [1] = reducers of endogenous Her2 protein level, primary screen, SKBR3 breast tumor cells, AlphaScreen, ATP viability (AID 461;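 active = Her2 level under about 52% in both replicate screens, with viability over 70% of control, limit read from the data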;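 for Her2 level: lower value means less Her2 protein in the cells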;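 for viability: percent of carrier control wells set as 100% viability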); settings: 18-24 h, measured here: SKBR3 viability, ATP luminescence, at 10 µM
# [2] = molecular target: Receptor tyrosine-protein kinase erbB-2 (Homo sapiens) (UniProt P04626); assay: as above; settings: 18-24 h, at 10 µM, stronger effect = lower value
# [3] = SK-BR-3 cell growth inhibitors, pilot screen, 24 h, human (AID 572;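 active = viability at or below 10% of carrier control in both of two separate runs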;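 note: compound exposure lasted between 18 and 24 h rather than exactly 24 h; 100% = carrier-treated control wells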); settings: SK-BR-3 viability, CellTiter-Glo luminescence, at 10 µM, stronger effect = lower value
# [4] = HUVEC growth inhibition – cell-based, human, primary screen (AID 575;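 active = viability at or below 30% in both replicate assays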;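 note: 100% = median of untreated cell wells with 0.1% DMSO on each plate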); settings: HUVEC proliferation, CellTiter-Glo luminescence, 72 h; at 10 µM; stronger effect = lower value
# Procedure, shortened: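 system = HUVEC primary cells | amount = 1250 cells/well | buffer or medium = supplemented EBM, 2% fetal bovine serum | dosing = single-point 10 µM, DMSO 0.1% final | times = 72 h compound incubation | detection = CTG luminescence | read-out = % viability relative to median vehicle-well signal on each plate | control set = vehicle and MePR control wells | format = collagen-coated 384-well format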
# [5] = growth inhibitors of H69AR lung tumor, primary screen, human, duplicate replicates (AID 580;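 active = viability at or under a set limit in both replicates, limit being median viability minus 3 SD, cut at about 48% in these data, passing the limit was not always enough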;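 note: 100% = mean luminescence of untreated wells and 0% = no signal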); settings: H69AR lung tumor cells viability, ATP luminescence, 72 h; at 10 µM; stronger effect = lower value
# [6] = reversal of MRP1-mediated doxorubicin resistance, pilot screen, H69AR cells, doxorubicin co-treatment (AID 601); settings: CellTiter-Glo, 72 h, at 10 µM; for differential viability (reversal): stronger effect = higher value
# [7] = 384-well plate pilot, post-Golgi transport modulator project, inhibition of yeast transport mutant growth (AID 636; in the data active = inhibition above about 31%); settings: absorbance 615 nm, about 18 h, stronger effect = higher value
# [8] = growth suppression of yeast trafficking mutant, preliminary HTS, modulators of trafficking downstream of Golgi apparatus project, 1536-format plate, OD 615 nm (AID 637; in the data active = inhibition above about 30%); settings: yeast transport mutant growth, absorbance 615 nm, 18 h; stronger effect = higher value
# [9] = H69AR cells + 2 uM doxorubicin, measured here: viability with 2 uM doxorubicin, stronger effect = lower value
# [10] = H69AR cells, compound alone cytotoxicity
# Chain of Receptor tyrosine-protein kinase erbB-2 (Homo sapiens) (P04626 whole entry, looked up): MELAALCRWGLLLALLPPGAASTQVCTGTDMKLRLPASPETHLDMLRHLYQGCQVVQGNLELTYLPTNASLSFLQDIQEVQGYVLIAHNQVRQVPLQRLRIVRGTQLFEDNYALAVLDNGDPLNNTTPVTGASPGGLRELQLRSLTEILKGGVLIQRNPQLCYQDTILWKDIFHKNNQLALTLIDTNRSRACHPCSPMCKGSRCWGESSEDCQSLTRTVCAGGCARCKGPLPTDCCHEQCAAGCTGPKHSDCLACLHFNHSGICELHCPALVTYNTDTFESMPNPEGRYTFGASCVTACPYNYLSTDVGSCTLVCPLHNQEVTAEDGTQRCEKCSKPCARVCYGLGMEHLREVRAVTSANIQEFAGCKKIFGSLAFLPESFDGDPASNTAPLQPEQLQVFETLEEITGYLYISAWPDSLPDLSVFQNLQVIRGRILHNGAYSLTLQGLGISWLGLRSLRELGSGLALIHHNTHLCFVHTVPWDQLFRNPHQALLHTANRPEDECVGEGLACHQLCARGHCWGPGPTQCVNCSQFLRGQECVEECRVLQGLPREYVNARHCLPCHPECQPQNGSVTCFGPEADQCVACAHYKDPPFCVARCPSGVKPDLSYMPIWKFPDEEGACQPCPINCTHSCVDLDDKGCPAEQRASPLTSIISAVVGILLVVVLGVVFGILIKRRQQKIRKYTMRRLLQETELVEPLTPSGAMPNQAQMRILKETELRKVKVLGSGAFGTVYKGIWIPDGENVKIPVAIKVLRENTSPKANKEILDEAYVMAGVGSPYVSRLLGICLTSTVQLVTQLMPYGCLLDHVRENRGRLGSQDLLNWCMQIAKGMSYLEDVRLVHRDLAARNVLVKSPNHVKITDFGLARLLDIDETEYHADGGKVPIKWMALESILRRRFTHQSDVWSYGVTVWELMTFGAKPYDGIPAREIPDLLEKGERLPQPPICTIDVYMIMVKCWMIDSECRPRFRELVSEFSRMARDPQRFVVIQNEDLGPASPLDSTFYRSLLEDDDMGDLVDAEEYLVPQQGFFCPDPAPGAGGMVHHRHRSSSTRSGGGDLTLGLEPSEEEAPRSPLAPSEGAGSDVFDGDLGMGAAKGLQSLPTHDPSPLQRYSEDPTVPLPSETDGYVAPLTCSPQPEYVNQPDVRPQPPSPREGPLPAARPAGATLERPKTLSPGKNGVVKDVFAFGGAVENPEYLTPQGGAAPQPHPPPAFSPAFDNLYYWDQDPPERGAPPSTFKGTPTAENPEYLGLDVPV
Structure (SMILES),viability [1],Her2 level [2],viability [3],viability [4],viability [5],differential viability (reversal) ([6]; H69AR cells + 2 uM doxorubicin),"viability [6, 9]","viability [6, 10]",inhibition [7],inhibition [8]
O=C(c1ccc(Br)o1)N(c1ccc(Br)cc1)C1C=CS(=O)(=O)C1 (stereo not given),89%,156% (inactive),89% (inactive),80% (inactive),87% (inactive),5.32% (inactive),81.7%,87%,5% (inactive),21% (inactive)
COc1ccc(-c2noc(CN(C(=O)C(C)(C)C)C(C)C)n2)cc1,96%,102% (inactive),96% (inactive),102% (inactive),109% (inactive),17.6% (inactive),91.3%,109%,-4.61% (inactive),-6.83% (inactive)
CNC(=O)Nc1cccc(C(F)(F)F)c1,105%,82.5% (inactive),105% (inactive),93% (inactive),93.6% (inactive),-6.37% (inactive),100%,93.6%,-4.08% (inactive),0% (inactive)
CCCCCC1CC(CC(C)C(=O)Nc2nncs2)C(=O)O1 (stereo not given),90.5%,86.5% (inactive),90.5% (inactive),85.2% (inactive),93.3% (inactive),7.83% (inactive),85.4%,93.3%,-5.6% (inactive),-2.86% (inactive)
CC(C)(C)c1cc(CCC(=O)N2CCNCC2)c(C(C)(C)C)cc1O,106%,85.5% (inactive),106% (inactive),82.9% (inactive),98.3% (inactive),8% (inactive),90.3%,98.3%,-0.26% (inactive),-2.46% (inactive)
CCCC(=O)Nc1ccccc1-c1nnn(CC(=O)Nc2ccc(OCC)cc2)n1,108%,87% (inactive),108% (inactive),62% (inactive),89.1% (inactive),-8.82% (inactive),97.9%,89.1%,1.82% (inactive),-4.75% (inactive)
C=CCn1c(=O)[nH]c2cc(C(=O)N3CCN(c4cc(C)ccc4C)CC3)ccc2c1=O,81.5%,79.5% (inactive),81.5% (inactive),71.7% (inactive),41.3% (active),7.67% (inactive),33.6%,41.3%,-6.76% (inactive),-0.83% (inactive)
CN1CC(=O)N(CC(=O)NCCc2ccc(F)cc2)c2ccccc2C1=O,95%,90.5% (inactive),95% (inactive),105% (inactive),90% (inactive),-3.62% (inactive),93.6%,90%,-6.36% (inactive),1.75% (inactive)
OCCn1c(-c2ccc3c(c2)OCO3)csc1=Nc1ccccc1,97%,71.5% (inactive),97% (inactive),51.4% (inactive),88.7% (inactive),-2.46% (inactive),91.2%,88.7%,-4.4% (inactive),5.9% (inactive)
CC(=O)Nc1ccc(OC(=O)c2cccs2)cc1,101%,97% (inactive),101% (inactive),103% (inactive),87% (inactive),-13.6% (inactive),101%,87%,-1.17% (inactive),-4.59% (inactive)
CC(C)CCN1CC(C(=O)NCc2ccccc2)CC1=O (stereo not given),88.5%,87.5% (inactive),88.5% (inactive),88% (inactive),92.6% (inactive),1.32% (inactive),91.2%,92.6%,1.28% (inactive),-0.83% (inactive)
CCC(C)OC(=O)n1ccc(C(=O)Nc2nccs2)n1 (stereo not given),106%,84% (inactive),106% (inactive),91.4% (inactive),91.4% (inactive),-4.24% (inactive),95.6%,91.4%,0.53% (inactive),-4.19% (inactive)
O=C(NCc1cccs1)C1CCCN(c2ncccn2)C1 (stereo not given),104%,89.5% (inactive),104% (inactive),105% (inactive),94.8% (inactive),8.86% (inactive),85.9%,94.8%,-2.4% (inactive),-1.94% (inactive)
c1cncc(-c2nnc(-c3ccco3)o2)c1,106%,114% (inactive),106% (inactive),86.3% (inactive),105% (inactive),16% (inactive),89%,105%,-4.93% (inactive),-7.58% (inactive)
O=C(Nc1cccnc1)c1cccc(NC(=O)c2ccco2)c1,97.5%,85% (inactive),97.5% (inactive),94.4% (inactive),89.9% (inactive),0.575% (inactive),89.3%,89.9%,-1.56% (inactive),4.1% (inactive)
COC(=O)C1(C)NC(c2ccco2)C2C(=O)N(c3ccc(C)cc3)C(=O)C21 (stereo not given),106%,95% (inactive),106% (inactive),96.6% (inactive),91.5% (inactive),-3% (inactive),94.5%,91.5%,-5.27% (inactive),-3.83% (inactive)

Structure (SMILES),viability [1],Her2 level [2],viability [3],viability [4],viability [5],differential viability (reversal) ([6]; H69AR cells + 2 uM doxorubicin),"viability [6, 9]","viability [6, 10]",inhibition [7],inhibition [8]
Cc1cc(NCCN2CCCCC2)n2c(nc3ccccc32)c1C#N,87.5%,65.5% (inactive),87.5% (inactive),96.2% (inactive),85.1% (inactive),-7.47% (inactive),92.6%,85.1%,-5.6% (inactive),4.1% (inactive)
CC1(C)Cc2c(c(N3CCOCC3)nc3sc(C#N)c(N)c23)CS1,92%,122% (inactive),92% (inactive),85.2% (inactive),83.3% (inactive),-1.22% (inactive),84.5%,83.3%,0.9% (inactive),-8.67% (inactive)
Cc1cccc(-c2noc(CCC(=O)Nc3ccccc3)n2)c1,106%,93% (inactive),106% (inactive),79.4% (inactive),91.2% (inactive),6.29% (inactive),84.9%,91.2%,-7.3% (inactive),-11.2% (inactive)
CC(C)CC(c1nnnn1CC1CCCO1)N1CCN(Cc2ccc3c(c2)OCO3)CC1 (stereo not given),86.5%,70% (inactive),86.5% (inactive),90% (inactive),96.7% (inactive),8.46% (inactive),88.2%,96.7%,-6.08% (inactive),-9.34% (inactive)
Cc1nc2ccccc2c2oc(C(=O)NCc3ccccn3)cc12,81%,88% (inactive),81% (inactive),81.4% (inactive),96.8% (inactive),2.25% (inactive),94.6%,96.8%,-1.73% (inactive),-2.3% (inactive)
Cc1ccccc1C1CC(c2ccccc2)Nc2ncnn21 (stereo not given),90%,87.5% (inactive),90% (inactive),94.8% (inactive),64.2% (inactive),-31.1% (inactive),95.3%,64.2%,1.47% (inactive),-6.39% (inactive)
O=c1cc(CN2CCN(c3ccc(F)cc3)CC2)nc2sccn12,85%,118% (inactive),85% (inactive),87.9% (inactive),87.2% (inactive),-4.83% (inactive),92.1%,87.2%,5.45% (inactive),-14.2% (inactive)
O=C(OCc1nnc(-c2ccccc2)o1)C1=COCCO1,100%,94% (inactive),100% (inactive),101% (inactive),92.1% (inactive),-0.965% (inactive),93%,92.1%,-8.67% (inactive),-1.97% (inactive)
CCCCOc1ccc(-c2nnn(CC(=O)Nc3ncc(CC(=O)OCC)s3)n2)cc1,122%,100% (inactive),122% (inactive),74.5% (inactive),84% (inactive),-4.45% (inactive),88.4%,84%,-7.11% (inactive),-1.59% (inactive)
COc1ccccc1-n1nnnc1SCc1ccccc1,103%,94% (inactive),103% (inactive),90.6% (inactive),97.1% (inactive),16.7% (inactive),80.3%,97.1%,-4.27% (inactive),1.61% (inactive)
Cc1cc(Cl)c(S(=O)(=O)NC2CCCCC2)cc1OCC(=O)Nc1nncs1,107%,88% (inactive),107% (inactive),86.5% (inactive),90.1% (inactive),-3.42% (inactive),93.6%,90.1%,-4.74% (inactive),-3.17% (inactive)
O=C(CP(=O)(CO)CO)c1ccc(Cl)cc1,100%,95% (inactive),100% (inactive),100% (inactive),101% (inactive),8.5% (inactive),92.3%,101%,-0.26% (inactive),-2.18% (inactive)
Cc1onc(-c2ccccc2)c1C(=O)Nc1ccnn1C1CCCCC1,99.5%,97.5% (inactive),99.5% (inactive),91.3% (inactive),90.6% (inactive),-4.68% (inactive),95.3%,90.6%,-5.6% (inactive),-2.95% (inactive)
COC(=O)C1=C(C)NC(=O)C1(NC(=O)c1cccnc1)C(F)(F)F (stereo not given),126%,96.5% (inactive),126% (inactive),99.4% (inactive),103% (inactive),14% (inactive),88.7%,103%,-2.5% (inactive),0.55% (inactive)
CCOC(=O)COc1ccc(S(=O)(=O)Nc2ccc3c(c2)OCO3)cc1,164%,113% (inactive),164% (inactive),10.4% (active),91% (inactive),-1.11% (inactive),92.1%,91%,-4.21% (inactive),9.02% (inactive)
O=C(c1cc2cc(Cl)cc(Cl)c2oc1=O)N1CCOCC1,76%,82.5% (inactive),76% (inactive),96% (inactive),88.4% (inactive),0.725% (inactive),87.7%,88.4%,-6.35% (inactive),3.44% (inactive)
